Active and inactive are the calls of the source. The calls are words filed in the database; no cut-off is given here.
Experiments:
Format in all cases: functional
[1] = (§1) Growth inhibition of human HOP92 cells after 48 hrs by SRB assay; conditions: HOP-92, 48 h; for TGI: read-out: pTGI (converted)
Summary of the method: (§2)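 NCI five-dose assay against the ~60-cell-line panel (nine cancer types). Tenfold dilutions from 10−4 to 10−8 M were used with continuous 48-h exposure and SRB absorbance readout. Percent growth was computed from time-zero, control and treated absorbances. GI50 is the concentration giving 50% lower net protein increase than controls. Values not reached are reported as beyond the tested range.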

Malme-3M = assay: Growth inhibition of human MALME-3M cells after 48 hrs by SRB assay; summary of the method: as §2
MCF7 = assay: Anticancer activity against human MCF7 cells assessed as cell growth at 100 uM after 48 hrs by SRB assay; conditions: MCF7, 48 h, read-out: Activity
Summary of the method: (§3)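 NCI one-dose primary screen on a three-line panel (breast MCF7, lung NCI-H460, CNS SF-268). Cells were inoculated and preincubated 24–48 h, then exposed to a single concentration of 10−4 M for 48 h. The endpoint was sulforhodamine B protein staining, and results are expressed as percent growth relative to untreated control cells. Negative values denote cytotoxicity.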

NCI-H460 [2] = assay: Anticancer activity against human NCI-H460 cells assessed as cell growth at 100 uM after 48 hrs by SRB assay; conditions: NCI-H460, 48 h, read-out: Activity; summary of the method: as §3
SF-268 = assay: Anticancer activity against human SF268 cells assessed as cell growth at 100 uM after 48 hrs by SRB assay; conditions: SF-268, 48 h, read-out: Activity; summary of the method: as §3
[3] = system: Trypanosoma brucei brucei; assay: Antitrypanosomal activity against bloodstream form of Trypanosoma brucei brucei strain 90-13 assessed as inhibition of parasite growth at 10 ug/ml after 72 hrs by resazurin reduction test; conditions: strain 90-13, 72 h
Summary of the method: (§4)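 Trypanosoma brucei brucei 90-13 bloodstream forms, grown in HMI9 with 10% FCS at 37 °C under 5% CO2. Log-phase parasites were seeded at 10^5 cells/mL with or without inhibitor, with stocks prepared in DMSO. After 72 h, resazurin was added and fluorescence was read at 530/590 nm after a further 4 h. Percent growth inhibition was calculated versus drug-free parasites, with DMSO as control.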

[4] = system: Trypanosoma brucei brucei; assay: Antitrypanosomal activity against bloodstream form of Trypanosoma brucei brucei strain 90-13 assessed as inhibition of parasite growth at 1 ug/ml after 72 hrs by resazurin reduction test; conditions: strain 90-13, 72 h; summary of the method: as §4
SR = assay: Growth inhibition of human SR cells after 48 hrs by SRB assay
Summary of the method: (§5)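 NCI ~60-cell-line five-dose screen. Cells were preincubated 24-48 h, then given compound at 10-fold dilutions from 10^-4 to 10^-8 M with 48 h continuous exposure. SRB protein stain was read by absorbance at time zero, in untreated control and with drug. GI50 was derived from [(Ti-Tz)/(C-Tz)]x100=50, TGI from Ti=Tz, and LC50 from [(Ti-Tz)/Tz]x100=-50.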

CCRF-CEM = assay: Growth inhibition of human CCRF-CEM cells after 48 hrs by SRB assay; summary of the method: as §2
CAKI-1 = assay: Growth inhibition of human CAKI-1 cells after 48 hrs by SRB assay; summary of the method: as §2
SNB- = assay: Growth inhibition of human SNB cells after 48 hrs by SRB assay; summary of the method: as §2
OVCAR-3 = assay: Growth inhibition of human OVCAR3 cells after 48 hrs by SRB assay; summary of the method: as §2
HOP-62 = assay: Growth inhibition of human HOP62 cells after 48 hrs by SRB assay; summary of the method: as §2
SK-MEL-5 = assay: Growth inhibition of human SK-MEL-5 cells after 48 hrs by SRB assay; summary of the method: as §2
EKVX = assay: Growth inhibition of human EKVX cells after 48 hrs by SRB assay; summary of the method: as §2
SNB-75 = assay: Growth inhibition of human SNB75 cells after 48 hrs by SRB assay; summary of the method: as §2
HOP-92 = assay: as §1; summary of the method: as §2
MOLT-4 = assay: Growth inhibition of human MOLT4 cells after 48 hrs by SRB assay; summary of the method: as §2
OVCAR-4 = assay: Growth inhibition of human OVCAR4 cells after 48 hrs by SRB assay; summary of the method: as §2
BT-549 = assay: Growth inhibition of human BT549 cells after 48 hrs by SRB assay; summary of the method: as §2
UACC-257 = assay: Growth inhibition of human UACC257 cells after 48 hrs by SRB assay; summary of the method: as §5
NCI-H522 = assay: Growth inhibition of human NCI-H522 cells after 48 hrs by SRB assay; summary of the method: as §2
Hs-578T = assay: Growth inhibition of human Hs 578T cells after 48 hrs by SRB assay; summary of the method: as §2
A549 = assay: Growth inhibition of human A549/ATCC cells after 48 hrs by SRB assay; summary of the method: as §2
NCI-H23 = assay: Growth inhibition of human NCI-H23 cells after 48 hrs by SRB assay; summary of the method: as §2
UO-31 = assay: Growth inhibition of human UO31 cells after 48 hrs by SRB assay; summary of the method: as §5
SF-295 = assay: Growth inhibition of human SF295 cells after 48 hrs by SRB assay; summary of the method: as §2
HCT-116 = assay: Growth inhibition of human HCT116 cells after 48 hrs by SRB assay; summary of the method: as §2
TK-10 = assay: Growth inhibition of human TK10 cells after 48 hrs by SRB assay; summary of the method: as §5
786-0 [5] = assay: Growth inhibition of human 786-0 cells after 48 hrs by SRB assay; summary of the method: as §2
NCI/ADR-RES = assay: Growth inhibition of human NCI/ADR-RES cells after 48 hrs by SRB assay; summary of the method: as §2
U-251 = assay: Growth inhibition of human U251 cells after 48 hrs by SRB assay; summary of the method: as §5
KM12 = assay: Growth inhibition of human KM12 cells after 48 hrs by SRB assay; summary of the method: as §2
SF-539 = assay: Growth inhibition of human SF539 cells after 48 hrs by SRB assay; summary of the method: as §2
RPMI18226 = assay: Growth inhibition of human […] cells after 48 hrs by SRB assay; summary of the method: as §2
LOX IMVI = assay: Growth inhibition of human LOXIMVI cells after 48 hrs by SRB assay; summary of the method: as §2
MDA-MB-435 = assay: Growth inhibition of human MDA-MB-435 cells after 48 hrs by SRB assay; summary of the method: as §2
RXF 393 = assay: Growth inhibition of human RXF393 cells after 48 hrs by SRB assay; summary of the method: as §2
OVCAR-8 = assay: Growth inhibition of human OVCAR8 cells after 48 hrs by SRB assay; summary of the method: as §2
NCI-H322M = assay: Growth inhibition of human NCI-H322M cells after 48 hrs by SRB assay; summary of the method: as §2
HCC 2998 = assay: Growth inhibition of human HCC2998 cells after 48 hrs by SRB assay; summary of the method: as §2
NCI-H460 [6] = assay: Growth inhibition of human NCI-H460 cells after 48 hrs by SRB assay; summary of the method: as §2
ACHN = assay: Growth inhibition of human ACHN cells after 48 hrs by SRB assay; summary of the method: as §2
OVCAR-5 = assay: Growth inhibition of human OVCAR5 cells after 48 hrs by SRB assay; summary of the method: as §2
UACC-62 = assay: Growth inhibition of human UACC62 cells after 48 hrs by SRB assay; summary of the method: as §5
786-0 [7] = assay: Growth inhibition of human 786-O cells after 48 hrs by SRB assay; summary of the method: as §2
HOP69 = assay: Growth inhibition of human […] cells after 48 hrs by SRB assay; summary of the method: as §2
MDA-MB-231 = assay: Growth inhibition of human MDA-MB-231/ATCC cells after 48 hrs by SRB assay; summary of the method: as §2
PC-3 = assay: Growth inhibition of human PC3 cells after 48 hrs by SRB assay; summary of the method: as §2
M14 = assay: Growth inhibition of human M14 cells after 48 hrs by SRB assay; summary of the method: as §2

COc1ccc2cc(C(=O)N3CCCCCC3)sc(=O)c2c1OC
GI50 [1]: 2.75 µM
TGI [1]: 8.13 µM
GI50 (Malme-3M): 34.7 µM
TGI (Malme-3M; read-out: pTGI (converted)): > 100 µM

COc1ccc2cc(C(=O)NCC(=O)O)sc(=O)c2c1OC
growth at 100 µM (MCF7): 109%
growth at 100 µM (NCI-H460 [2]): 109%
growth at 100 µM (SF-268): 112%

O=C(c1cc2ccccc2c(=O)s1)N1CCOCC1
growth at 100 µM (MCF7): 114%
inhibition at 10 µg/mL [3]: 8.15%
growth at 100 µM (NCI-H460 [2]): 109%
growth at 100 µM (SF-268): 111%
inhibition at 1 µg/mL [4]: 8.13%

COc1ccc2cc(C(=O)Nc3ccc(Cl)cc3)sc(=O)c2c1OC
growth at 100 µM (MCF7): 80%
inhibition at 10 µg/mL [3]: 5.99%
growth at 100 µM (NCI-H460 [2]): 93%
growth at 100 µM (SF-268): 91%
inhibition at 1 µg/mL [4]: 5.77%

NS(=O)(=O)c1ccc(NC(=O)c2cc3ccccc3c(=O)s2)cc1
GI50 (SR): 31.6 µM
TGI (SR; read-out: pTGI (converted)): > 100 µM

COc1ccc2cc(C(=O)Nc3cccc4ccccc34)sc(=O)c2c1OC
GI50 [1]: 20.4 µM
TGI [1]: 69.2 µM
inhibition at 10 µg/mL [3]: 41.2%
inhibition at 1 µg/mL [4]: 20.8%

COc1ccc2cc(C(=O)Nc3nccs3)sc(=O)c2c1OC
pGI50 (CCRF-CEM): inactive
pTGI (CCRF-CEM): inactive
pGI50 (CAKI-1): inactive
pTGI (CAKI-1): inactive
pGI50 (SNB-): inactive
pTGI (SNB-): inactive
pGI50 (OVCAR-3): inactive
pTGI (OVCAR-3): inactive
pGI50 (HOP-62): inactive
pTGI (HOP-62): inactive
pGI50 (SK-MEL-5): inactive
pTGI (SK-MEL-5): inactive
pGI50 (EKVX): inactive
pTGI (EKVX): inactive
pGI50 (SNB-75): inactive
pTGI (SNB-75): inactive
pGI50 (HOP-92): inactive
pTGI (HOP-92): inactive
pGI50 (MOLT-4): inactive
pTGI (MOLT-4): inactive
pGI50 (OVCAR-4): inactive
pTGI (OVCAR-4): inactive
pGI50 (BT-549): inactive
pTGI (BT-549): inactive
pGI50 (UACC-257): inactive
pTGI (UACC-257): inactive
pGI50 (NCI-H522): inactive
pTGI (NCI-H522): inactive
pGI50 (Hs-578T): inactive
pTGI (Hs-578T): inactive
growth at 100 µM (MCF7): 95%
pGI50 (SR): inactive
pTGI (SR): inactive
pGI50 (A549): inactive
pTGI (A549): inactive
pGI50 (NCI-H23): inactive
pTGI (NCI-H23): inactive
pGI50 (UO-31): inactive
pTGI (UO-31): inactive
pGI50 (SF-295): inactive
pTGI (SF-295): inactive
pGI50 (HCT-116): inactive
pTGI (HCT-116): inactive
pGI50 (TK-10): inactive
pTGI (TK-10): inactive
pGI50 (786-0 [5]): inactive
pTGI (786-0 [5]): inactive
pGI50 (NCI/ADR-RES): inactive
pTGI (NCI/ADR-RES): inactive
pGI50 (U-251): inactive
pTGI (U-251): inactive
pGI50 (KM12): inactive
pTGI (KM12): inactive
growth at 100 µM (NCI-H460 [2]): 94%
pGI50 (SF-539): inactive
pTGI (SF-539): inactive
pGI50 (RPMI18226): inactive
pTGI (RPMI18226): inactive
pGI50 (LOX IMVI): inactive
pTGI (LOX IMVI): inactive
pGI50 (MDA-MB-435): inactive
pTGI (MDA-MB-435): inactive
pGI50 (RXF 393): inactive
pTGI (RXF 393): inactive
growth at 100 µM (SF-268): 98%
pGI50 (OVCAR-8): inactive
pTGI (OVCAR-8): inactive
pGI50 (NCI-H322M): inactive
pTGI (NCI-H322M): inactive
pGI50 (HCC 2998): inactive
pTGI (HCC 2998): inactive
pGI50 (NCI-H460 [6]): inactive
pTGI (NCI-H460 [6]): inactive
pGI50 (ACHN): inactive
pTGI (ACHN): inactive
pGI50 (OVCAR-5): inactive
pTGI (OVCAR-5): inactive
pGI50 (UACC-62): inactive
pTGI (UACC-62): inactive
pGI50 (786-0 [7]): inactive
pTGI (786-0 [7]): inactive
pGI50 (HOP69): inactive
pTGI (HOP69): inactive
pGI50 (Malme-3M): inactive
pTGI (Malme-3M): inactive
pGI50 (MDA-MB-231): inactive
pTGI (MDA-MB-231): inactive
pGI50 (PC-3): inactive
pTGI (PC-3): inactive
pGI50 (M14): inactive
pTGI (M14): inactive

COc1ccc2cc(C(=O)Nc3ccccc3C(F)(F)F)sc(=O)c2c1OC
growth at 100 µM (MCF7): 99%
inhibition at 10 µg/mL [3]: 2.91%
growth at 100 µM (NCI-H460 [2]): 90%
growth at 100 µM (SF-268): 107%
inhibition at 1 µg/mL [4]: 6.86%

O=C(Nc1ccccc1)c1cc2ccccc2c(=O)s1
growth at 100 µM (MCF7): 78%
growth at 100 µM (NCI-H460 [2]): 75%
growth at 100 µM (SF-268): 83%

From ChEMBL document CHEMBL3124905, “Isothiocoumarin-3-carboxylic acid derivatives: synthesis, anticancer and antitrypanosomal activity evaluation” (Eur J Med Chem, 2014)
